# Data published in ChEMBL document CHEMBL4118244, “Design, synthesis and biological evaluation of benzofuran appended benzothiazepine derivatives as inhibitors of butyrylcholinesterase and antimicrobial agents” (Bioorg Med Chem, 2018).
# Activity calls are given as the source filed them. No cut-off for these calls is given here.
# How the values were obtained:
# Cholinesterase = Cholinesterase (Equus caballus, UniProt P81908); assay: Inhibition of equine serum BChE using butyrylthiocholine iodide as substrate pretreated for 15 mins followed by substrate addition measured for 6 mins by Ellman's method; conditions: read-out: IC50
# In short: (§1)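 Ellman spectrophotometric assay in 0.1 M phosphate buffer pH 8.0 with DTNB, 25 °C. AChE (electric eel, Type V-S) or BChE was preincubated 15 min with compound before adding acetylthiocholine iodide or butyrylthiocholine iodide, respectively. Absorbance change at 412 nm was read for 6 min. Five concentrations were tested in triplicate, corrected by a nonenzymatic blank, with a no-inhibitor reference.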
# [1] = target: Acetylcholinesterase (Electrophorus electricus) (UniProt O42275); assay: Inhibition of electric eel AChE using acetylthiocholine iodide as substrate pretreated for 15 mins followed by substrate addition measured for 6 mins by Ellman's method; in short: as §1
# Escherichia coli [2] = assay: Antibacterial activity against Escherichia coli ATCC 10536 assessed as diameter of inhibition zone at 200 ug per disc after 24 hrs by agar disc diffusion method; assay type: functional; conditions: ATCC 10536, 24 h, read-out: DIZ
# In short: (§2)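 Agar disc diffusion. Compounds at 20 mg mL⁻¹ in DMSO, filter-sterilised. 100 µL of 10⁸ CFU mL⁻¹ bacteria spread on nutrient agar. 6 mm discs carried 10 µl (200 µg per disc), with DMSO discs as negative control. Incubation 24 h at 37 °C. Read-out is inhibition zone diameter, mean of 3 repeats (±1 mm).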
# Proteus vulgaris [3] = assay: Antibacterial activity against Proteus vulgaris PTCC 1182 assessed as diameter of inhibition zone at 200 ug per disc after 24 hrs by agar disc diffusion method; assay type: functional; conditions: PTCC 1182, 24 h, read-out: DIZ; in short: as §2
# Shigella dysenteriae [4] = assay: Antibacterial activity against Shigella dysenteriae PTCC 1188 assessed as diameter of inhibition zone at 200 ug per disc after 24 hrs by agar disc diffusion method; assay type: functional; conditions: PTCC 1188, 24 h, read-out: DIZ; in short: as §2
# Staphylococcus aureus [5] = assay: Antibacterial activity against Staphylococcus aureus ATCC 29737; assay type: functional
# Klebsiella pneumoniae [6] = assay: Antibacterial activity against Klebsiella pneumoniae ATCC 10031; assay type: functional
# Proteus vulgaris [7] = assay: Antibacterial activity against Proteus vulgaris PTCC 1182; assay type: functional
# Bacillus spizizenii [8] = assay: Antibacterial activity against Bacillus subtilis ATCC 6633 assessed as diameter of inhibition zone at 200 ug per disc after 24 hrs by agar disc diffusion method; assay type: functional; conditions: ATCC 6633, 24 h, read-out: DIZ; in short: as §2
# [9] = test system: Staphylococcus epidermidis; assay: Antibacterial activity against Staphylococcus epidermidis ATCC 12228 assessed as diameter of inhibition zone at 200 ug per disc after 24 hrs by agar disc diffusion method; assay type: functional; conditions: ATCC 12228, 24 h, read-out: DIZ; in short: as §2
# [10] = test system: Staphylococcus epidermidis; assay: Antibacterial activity against Staphylococcus epidermidis ATCC 12228; assay type: functional
# Pseudomonas aeruginosa [11] = assay: Antibacterial activity against Pseudomonas aeruginosa ATCC 27853 assessed as diameter of inhibition zone at 200 ug per disc after 24 hrs by agar disc diffusion method; assay type: functional; conditions: ATCC 27853, 24 h, read-out: DIZ; in short: as §2
# Escherichia coli [12] = assay: Antibacterial activity against Escherichia coli ATCC 10536; assay type: functional
# Pseudomonas aeruginosa [13] = assay: Antibacterial activity against Pseudomonas aeruginosa ATCC 27853; assay type: functional
# Staphylococcus aureus [14] = assay: Antibacterial activity against Staphylococcus aureus ATCC 29737 assessed as diameter of inhibition zone at 200 ug per disc after 24 hrs by agar disc diffusion method; assay type: functional; conditions: ATCC 29737, 24 h, read-out: DIZ; in short: as §2
# Shigella dysenteriae [15] = assay: Antibacterial activity against Shigella dysenteriae PTCC 1188; assay type: functional
# Salmonella paratyphi [16] = assay: Antibacterial activity against Salmonella paratyphi A serotype ATCC 5702; assay type: functional; conditions: Salmonella enterica subsp. enterica serovar Paratyphi A
# Bacillus spizizenii [17] = assay: Antibacterial activity against Bacillus subtilis ATCC 6633; assay type: functional
# Salmonella paratyphi [18] = assay: Antibacterial activity against Salmonella paratyphi A serotype ATCC 5702 assessed as diameter of inhibition zone at 200 ug per disc after 24 hrs by agar disc diffusion method; assay type: functional, Salmonella enterica subsp. enterica serovar Paratyphi A; conditions: Salmonella enterica, ATCC 5702, 24 h; read-out: DIZ; in short: as §2
# Klebsiella pneumoniae [19] = assay: Antibacterial activity against Klebsiella pneumoniae ATCC 10031 assessed as diameter of inhibition zone at 200 ug per disc after 24 hrs by agar disc diffusion method; assay type: functional; conditions: ATCC 10031, 24 h, read-out: DIZ; in short: as §2
# Candida albicans = assay: Antifungal activity against Candida albicans ATCC 10231; assay type: functional
# Aspergillus brasiliensis [20] = assay: Antifungal activity against Aspergillus brasiliensis PTCC 5011 assessed as diameter of inhibition zone at 200 ug per disc after 72 hrs by agar disc diffusion method; assay type: functional
# In short: (§3)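 Agar disc diffusion against mold. Compounds at 20 mg mL⁻¹ in DMSO, filter-sterilised. 6 mm discs carried 10 µl (200 µg per disc), with DMSO discs as negative control. Incubation 72 h at 30 °C. Read-out is growth inhibition zone diameter, mean of 3 repeats (±1 mm).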
# Aspergillus brasiliensis [21] = assay: Antifungal activity against Aspergillus brasiliensis PTCC 5011; assay type: functional
# Aspergillus niger [22] = assay: Antifungal activity against Aspergillus niger ATCC 16404; assay type: functional
# Aspergillus niger [23] = assay: Antifungal activity against Aspergillus niger ATCC 16404 assessed as diameter of inhibition zone at 200 ug per disc after 72 hrs by agar disc diffusion method; assay type: functional; in short: as §3
# Cholinesterase, sequence (P81908 whole entry): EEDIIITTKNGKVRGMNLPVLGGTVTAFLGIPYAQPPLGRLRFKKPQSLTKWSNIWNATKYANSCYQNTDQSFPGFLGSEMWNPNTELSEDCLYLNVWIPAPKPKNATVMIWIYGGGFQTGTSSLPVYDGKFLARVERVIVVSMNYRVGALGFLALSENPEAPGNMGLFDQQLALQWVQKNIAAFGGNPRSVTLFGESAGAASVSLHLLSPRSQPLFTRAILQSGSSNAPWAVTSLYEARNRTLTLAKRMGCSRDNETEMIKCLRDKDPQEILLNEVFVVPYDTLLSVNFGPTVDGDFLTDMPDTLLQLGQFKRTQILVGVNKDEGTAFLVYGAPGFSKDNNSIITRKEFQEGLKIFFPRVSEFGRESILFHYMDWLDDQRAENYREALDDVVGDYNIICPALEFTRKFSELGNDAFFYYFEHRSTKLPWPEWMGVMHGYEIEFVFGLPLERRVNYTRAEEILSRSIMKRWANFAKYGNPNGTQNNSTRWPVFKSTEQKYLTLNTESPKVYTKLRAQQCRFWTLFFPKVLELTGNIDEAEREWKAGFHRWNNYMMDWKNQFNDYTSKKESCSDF
# Acetylcholinesterase (Electrophorus electricus), sequence (O42275 24-633 limits assumed): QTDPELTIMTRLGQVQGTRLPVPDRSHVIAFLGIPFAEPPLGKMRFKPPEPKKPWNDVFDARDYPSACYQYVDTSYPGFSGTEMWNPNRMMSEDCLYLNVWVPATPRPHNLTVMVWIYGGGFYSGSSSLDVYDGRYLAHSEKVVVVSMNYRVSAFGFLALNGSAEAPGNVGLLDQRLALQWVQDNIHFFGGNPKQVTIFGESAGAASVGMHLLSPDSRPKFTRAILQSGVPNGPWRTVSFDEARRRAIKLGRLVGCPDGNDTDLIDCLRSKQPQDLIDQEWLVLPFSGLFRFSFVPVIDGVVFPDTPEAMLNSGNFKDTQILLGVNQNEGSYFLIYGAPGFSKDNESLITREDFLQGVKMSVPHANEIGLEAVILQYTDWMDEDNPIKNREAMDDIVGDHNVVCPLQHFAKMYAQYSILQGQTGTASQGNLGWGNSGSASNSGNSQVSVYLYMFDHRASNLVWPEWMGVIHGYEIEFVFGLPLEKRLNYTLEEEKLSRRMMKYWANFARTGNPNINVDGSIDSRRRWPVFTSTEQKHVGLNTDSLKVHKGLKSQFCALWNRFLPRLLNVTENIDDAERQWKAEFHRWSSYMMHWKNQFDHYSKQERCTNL
compound,measurement,setting,value
O=[N+]([O-])c1ccc2oc(C3=Nc4ccccc4SC(c4c[nH]c5ccccc45)C3)cc2c1 (stereo unspecified),IC50,Cholinesterase,72 µM
same,inhibition,[1],inactive
CO[C@H]1/C=C/O[C@@]2(C)Oc3c(C)c(O)c4c(O)c(c(/C=N/N5CCN(C)CC5)c(O)c4c3C2=O)NC(=O)/C(C)=C\C=C\[C@H](C)[C@H](O)[C@@H](C)[C@@H](O)[C@@H](C)[C@H](OC(C)=O)[C@@H]1C [RIFAMPIN],zone of inhibition at 200 µg/disc,Escherichia coli [2],11 mm
same,zone of inhibition at 200 µg/disc,Proteus vulgaris [3],10 mm
same,zone of inhibition at 200 µg/disc,Shigella dysenteriae [4],8 mm
same,MIC,Staphylococcus aureus [5],0.25 µg/mL
same,MIC,Klebsiella pneumoniae [6],0.25 µg/mL
same,MIC,Proteus vulgaris [7],0.125 µg/mL
same,zone of inhibition at 200 µg/disc,Bacillus spizizenii [8],13 mm
same,zone of inhibition at 200 µg/disc,[9],40 mm
same,MIC,[10],0.25 µg/mL
same,zone of inhibition at 200 µg/disc,Pseudomonas aeruginosa [11],< 6 mm
same,MIC,Escherichia coli [12],0.5 µg/mL
same,MIC,Pseudomonas aeruginosa [13],inactive
same,zone of inhibition at 200 µg/disc,Staphylococcus aureus [14],10 mm
same,MIC,Shigella dysenteriae [15],0.25 µg/mL
same,MIC,Salmonella paratyphi [16],inactive
same,MIC,Bacillus spizizenii [17],0.125 µg/mL
same,zone of inhibition at 200 µg/disc,Salmonella paratyphi [18],< 6 mm
same,zone of inhibition at 200 µg/disc,Klebsiella pneumoniae [19],7 mm
c1ccc2c(c1)N=C(c1cc3ccccc3o1)CC(c1c[nH]c3ccccc13)S2 (stereo unspecified),IC50,Cholinesterase,60 µM
same,inhibition,[1],inactive
NYSTATIN,MIC,Candida albicans,0.125 µg/mL
same,inhibition zone (IZ),Aspergillus brasiliensis [20],23 mm
same,MIC,Aspergillus brasiliensis [21],0.5 µg/mL
same,MIC,Aspergillus niger [22],0.25 µg/mL
same,inhibition zone (IZ),Aspergillus niger [23],27 mm
COc1cccc(C2CC(c3cc4ccccc4o3)=Nc3ccccc3S2)c1 (stereo unspecified),IC50,Cholinesterase,4.1 µM
same,inhibition,[1],inactive
COc1cccc(C2CC(c3cc4cc(Br)ccc4o3)=Nc3ccccc3S2)c1 (stereo unspecified),IC50,Cholinesterase,1 µM
same,inhibition,[1],inactive
Brc1ccc2oc(C3=Nc4ccccc4SC(c4ccccc4)C3)cc2c1 (stereo unspecified),IC50,Cholinesterase,8.5 µM
same,inhibition,[1],inactive
COc1cccc2cc(C3=Nc4ccccc4SC(c4ccccc4)C3)oc12 (stereo unspecified),IC50,Cholinesterase,2.5 µM
same,inhibition,[1],inactive
Oc1ccc(C2CC(c3cc4ccccc4o3)=Nc3ccccc3S2)cc1 (stereo unspecified),IC50,Cholinesterase,14 µM
same,inhibition,[1],inactive
COc1ccc(C2CC(c3cc4cc(Br)ccc4o3)=Nc3ccccc3S2)cc1 (stereo unspecified),IC50,Cholinesterase,1 µM
same,inhibition,[1],inactive
Brc1ccc2oc(C3=Nc4ccccc4SC(c4c[nH]c5ccccc45)C3)cc2c1 (stereo unspecified),IC50,Cholinesterase,28 µM
same,inhibition,[1],inactive
